The nature of this series: Toxicity liver stage against HepG2, at 10uM. Also on record: test concentration 10 uM, cell line HepG2-A16-CD81EGFP. It is filed as cell-based. Particulars: human, HepG2-A16-CD81EGFP cells; read-out: INHIBITION
A digest of the protocol: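 Uninfected HepG2-A16-CD81EGFP cells, 3 × 10^3 per well, 1536-well, plated on prespotted compound at 10 μM final, parasite-free screening media added to match infected plates; puromycin 10 μM positive, DMSO 0.5% negative; run in parallel with 48 h PbLuc assay at 37 °C, 5% CO2; viability by CellTiter-Glo luminescence, normalized to controls.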

Turning to `CC(C)c1nnc2n1CCN(C(=O)c1ccc(OCC3CC3)cc1)C2`, the cytotoxicity at 10 µM was -6.14%.
Take `COCc1ccc(C(=O)N2CCC(Oc3ccccc3OC)CC2)s1`: the cytotoxicity at 10 µM was 5.79%.
Consider `COc1ccc(OCC2CCCN(Cc3ccncc3)C2)cc1` (configuration not stated), for which the cytotoxicity at 10 µM was -8.44%.
The result for `CC(c1cccc(S(N)(=O)=O)c1)N(C)CCOC(C)(C)C` (configuration not stated) reads -32.8%.
For `CCc1onc(C)c1C(=O)N1CCN(c2ncc3c(n2)CCOC3)CC1`, the cytotoxicity at 10 µM came to 0.0912%.
With `O=C(CN1CCCC1=O)N1CCC(O)(Cn2ccc3ccncc32)CC1`, the cytotoxicity at 10 µM is -5.55%.
The result for `CC(C)c1noc(-c2ccc(NCC3CCCOC3)nc2)n1` (configuration not stated) reads -2.26%; that for `CC[C@@H](C)[C@H](NC(=O)CCn1cc(C(C)=O)c2ccccc21)C(=O)O`, -5.27%; that for `O=C1CC(c2ccncc2)C2(CCN(C(=O)c3ccc[nH]3)CC2)N1` (configuration not stated), 3.78%.
With `CCc1cc(C(=O)N[C@H]2CN(CCS(C)(=O)=O)C[C@@H]2C2CC2)[nH]n1`, the cytotoxicity at 10 µM came out at 3.91%.
Then `COC(=O)C(c1cc(F)ccc1F)N(C)C(=O)c1ccnc(C)n1` (configuration not stated), with -0.337%.
With `CC(C)COc1cncc(NCC(O)c2ccco2)n1` (configuration not stated), the cytotoxicity at 10 µM is -2.85%.
As for `Cc1csc(C2CCCCN2C(=O)CN(C)Cc2ccccc2)n1` (configuration not stated), the cytotoxicity at 10 µM was 2.62%.
The result for `CCCc1n[nH]c(C2CN(C(=O)c3cc(C4CC4)on3)CCO2)n1` (configuration not stated) reads 0.471%; that for `Cc1cccnc1CN1CCCCC1c1ccn2ccnc2n1` (configuration not stated), 0.498%; that for `CC(C)C(C)(C#N)NC(=O)Cn1cc(-c2ccccc2)cn1` (configuration not stated), 8.34%.
Then `CC(C(N)=O)N(C)CCCc1cc(-c2ccccc2)no1` (configuration not stated), with -5.01%; and `CC(C)Oc1cccc(-c2nc3c([nH]2)CCCNC3=O)c1`, with 27.3%.
On to `Cc1cc(C(=O)N2CCC(c3nccn3CCCN(C)C)CC2)no1`, for which the cytotoxicity at 10 µM is -12.4%.
Then `CNC(=O)CN1CCCC12CCN(C(=O)c1ccoc1)CC2`, with 6.53%; and `COCCOC(=O)N1CC2=CC(C)(C)COc3ccc(OC)c(c32)C1`, with 1.22%.
As to `CNC(=O)C1Cn2ccnc2C2(CCN(c3ccc(C)nn3)CC2)O1` (configuration not stated), the cytotoxicity at 10 µM is -137%.
Take `CCN(CC)C(=O)c1ccn(COc2c(Cl)cccc2Cl)n1`: the cytotoxicity at 10 µM came to 11.6%.
Turning to `Cc1ccsc1C1CCCCCN1Cc1cn(C)nc1C` (configuration not stated), the cytotoxicity at 10 µM is -4.38%.
As to `O=C(NCCNc1ncccn1)c1cnc(-c2ccccc2)nc1`, the cytotoxicity at 10 µM was 12.1%.
The result for `COC(C)(C)CNC(=O)N1CCC(n2ccc(C(F)(F)F)n2)CC1` reads -2.41%; that for `Cc1ccc(-n2c(COCC(=O)O)nc3c(C)cccc32)nc1`, 2.43%.
With `COc1ccc([C@@H]2CN(C(=O)CS(C)(=O)=O)C[C@H]2NC(C)=O)cc1`, the cytotoxicity at 10 µM stood at 0.541%.
Then `CC(C)NC(=O)CN1CCN(CC2CCOc3ccccc3C2)CC1` (configuration not stated), with -1.72%; and `CCSc1cncc(NCc2ccc(N3CCNC(=O)C3)cc2)n1`, with 15.7%.
On to `COC(=O)COc1cccc(NS(=O)(=O)c2cc(C(=O)O)cs2)c1`, for which the cytotoxicity at 10 µM is -5.25%.
For `O=C(c1ccn[nH]1)N1CCCC(n2cncn2)C1` (configuration not stated), the cytotoxicity at 10 µM was 1.56%.
Then `O=C(Nc1nnc(N2CCCCC2)[nH]1)c1cccs1`, with -10.7%; and `Cn1ncnc1NS(=O)(=O)c1ccc(F)cc1`, with 7.66%; and `COCCC(=O)N1CCC(c2cc3ncc(C)nc3[nH]2)CC1`, with -8.86%.
The result for `O=C(NCC1CC1)C1=NOC2(CCN(S(=O)(=O)c3ccc(F)cc3)C2)C1` (configuration not stated) reads 3.25%; that for `COc1ccc(NC(=O)CCC2CCCN(Cc3ncon3)C2)c(C)c1` (configuration not stated), 0.523%.
Then `COc1ccc(S(=O)(=O)N2CCc3ccc(Cl)cc32)cc1C(=O)O`, with -11.6%; and `COCCN(C)CCN1CC2(CCN(C3CCOCC3)CC2)OC1=O`, with 4.5%.
On to `Cc1c(CN2CCCC2(C)C(=O)NC2CCCC2)cnn1C` (configuration not stated), for which the cytotoxicity at 10 µM turned out to be 1.05%.
Then `CC1=C(C(=O)N(C)Cc2n[nH]c3c2CCCCC3)C(C)NC(=O)N1` (configuration not stated), with -0.178%.
The result for `Cn1ccnc1CNC(=O)CC1CCCCO1` (configuration not stated) reads 1.24%.
The result for `c1nc(CNC2CCOCC2)c2n1CCCN(CC1CC1)C2` reads -69.1%; that for `O=C(C1CCC1)N1CCC2(COCc3cnc(N4CCOCC4)nc32)C1` (configuration not stated), -11.8%; that for `O=C(CC1CCCC1)N1CCCC(c2n[nH]c3nccnc23)C1` (configuration not stated), -2.6%.
`Cc1ccc(CNC2CCN(CCc3ccncc3)CC2)cc1C`: the cytotoxicity at 10 µM was -8.92%.
Then `O=C(N[C@@H]1CCN(c2nccc3ccccc23)C[C@H]1O)c1cnccn1`, with -6.71%; and `Cc1nnc(NC(=O)CN2CCc3nn(C)c(=O)cc3C2)s1`, with -6.18%; and `C[C@@H]1CN(C(=O)c2cccs2)C[C@]12CCN(CCN(C)C)C2=O`, with 4.4%.
Then `Cc1ccoc1C(=O)NC1CCN(Cc2ccccc2C#N)CC1`, with -3.51%; and `O=C(CCNC(=O)c1ccoc1)Nc1ccccc1F`, with -8.38%; and `COCCNC(=O)C(C)n1cc(Br)cn1` (configuration not stated), with -15%.
Then `COc1ccc(-c2cnc3c(c2)CN(C2CC2)C(=O)CCN3)cc1`, with 4.09%; and `CCc1cc(C(=O)N2CCC(C3CCN(c4ncccn4)CC3)C2)on1` (configuration not stated), with 2.25%.
Consider `c1cc(CN2CCc3ncnc(C4CCOC4)c3CC2)ccn1` (configuration not stated), for which the cytotoxicity at 10 µM is -0.703%.
The result for `O=C(CCNC(=O)C1=Cc2ccccc2OC1)NCc1ccncc1` reads 5.6%.
The result for `CC(CN1CCCC1=O)NC(=O)Nc1cccnc1-n1cccn1` (configuration not stated) reads -170%.
Then `CCC(C)(C)NC(=O)Cn1cc(C(N)=O)c(-c2ccccc2)n1`, with -6.84%; and `CN(CCC(F)(F)F)C(=O)C1CCCN1C(=O)OC(C)(C)C` (configuration not stated), with -0.653%; and `N#Cc1c(SCCN2CCCCCC2)sc2c(O)cc(O)nc12`, with -10.5%.
On to `CCN1CC(C(=O)N2CCc3cc(C(=O)N(C)C)n(C)c3C2)CCC1=O` (configuration not stated), for which the cytotoxicity at 10 µM was -48.1%.
For `CCOC(=O)C(C)Nc1ccc(CCN2CCOCC2)cc1` (configuration not stated), the cytotoxicity at 10 µM is -2.2%.
Then `CN1CCN(Cc2cn3c(n2)CN(C(=O)N2CCCC2)CC3)CC1`, with 3.23%; and `Cn1ncc2c(N3CCCC(C)(O)C3)nc(-c3cccnc3)nc21` (configuration not stated), with 9.98%; and `CCCC(=O)N1CCC(C(=O)NCCNc2ncccn2)CC1`, with -20%.
`N#CCCCS(=O)(=O)NC(=O)c1cccc(Cl)c1F`: the cytotoxicity at 10 µM was -2.8%.
Then `O=C(O)C1(Cc2cc(-c3ccc(F)cc3F)no2)CCOCC1`, with 3.37%.
With `Cc1c(NC(=O)N(C)CCO)cccc1OC1CCCC1`, the cytotoxicity at 10 µM was -0.172%.
Take `Cc1nonc1NC(=O)C1SCCc2ccccc21` (configuration not stated): the cytotoxicity at 10 µM was -3%.
Then `CCC1CN(CCCNS(C)(=O)=O)c2ccccc2O1` (configuration not stated), with -7.03%; and `Cc1ccccc1-n1cnnc1SCCOCC1CCCO1` (configuration not stated), with -3.73%.
Consider `CC(C)CS(=O)(=O)N1C[C@@H]2C[C@H](C(=O)N3CCN(C)CC3)[C@H](C1)O2`, for which the cytotoxicity at 10 µM is 0.508%.
Take `Clc1cccc(C[C@@H]2NCCC[C@@H]2Nc2cccc(Cl)c2)c1`: the cytotoxicity at 10 µM turned out to be 86%.
The result for `COCc1noc(-c2nn(-c3ccccc3F)c3c2CCC3)n1` reads -2.68%; that for `COc1c(C2CCCN2Cc2c(C)noc2C)c(C)nn1C` (configuration not stated), 5.73%.
Then `O=C(c1coc(CN2CCN(c3ccccc3F)CC2)n1)N1CC=CC1`, with -3.06%; and `Cc1noc([C@]23COC[C@H]2CN(C(=O)CN(C)C)C3)n1`, with -104%.
The result for `COc1ccc(C(=O)N(C)Cc2nnc3ccccn23)c(OC)c1OC` reads -11.5%; that for `CC(C)n1nc2c(cc1=O)CN(CCOc1ccc(C#N)cc1)CC2`, 14.9%.
`O=C(CCc1ccsc1)N1CCC(Nc2cccnn2)CC1`: the cytotoxicity at 10 µM was -4.71%.
With `Cc1cccc(C)c1OCCC(=O)N1CCC(c2nncn2C)CC1`, the cytotoxicity at 10 µM is -12%.
`CN(C)CCO[C@@H]1CC[C@H]2[C@H]1OCCN2C(=O)c1ccnnc1`: the cytotoxicity at 10 µM was -2.1%.
The result for `C=C(C)CNC(=O)C1CCCN(C2CCN(C(C)C)CC2)C1` (configuration not stated) reads -0.454%.
Then `CC(C)c1noc(CN2CCN(C(=O)OC(C)(C)C)C(C)C2)n1` (configuration not stated), with 2.24%.
The result for `O=C(NC1CC1)c1ccnc(N2CCOC(c3ccc(Cl)c(Cl)c3)C2)c1` (configuration not stated) reads 14%; that for `Cc1cc(C)c(CNC(=O)CC2CCCO2)c(=O)[nH]1` (configuration not stated), -10.7%.
With `CCN1CCCC(O)(CNCc2ccccc2F)C1` (configuration not stated), the cytotoxicity at 10 µM was -5.66%.
In the case of `CCC(CNC(=O)OC)(OC)c1ccccc1` (configuration not stated), the cytotoxicity at 10 µM amounted to 1.37%.
Take `CCOCC1CN(Cc2ccco2)Cc2nccn2C1` (configuration not stated): the cytotoxicity at 10 µM is -142%.
`CCn1nc(C)c(NC(=O)CN2CCC(c3ccccc3Cl)C2)c1C` (configuration not stated): the cytotoxicity at 10 µM was -7.58%.
As to `O=C1O[C@@H]2CN(Cc3cc4ccccc4o3)C[C@@H]2N1Cc1ccccn1`, the cytotoxicity at 10 µM worked out at 5.16%.
On to `FC(F)(F)COCCN1CCc2cncnc2C1`, for which the cytotoxicity at 10 µM is -2.67%.
On to `CN(Cc1ccco1)C(=O)CN1CCCC1Cn1cncn1` (configuration not stated), for which the cytotoxicity at 10 µM is -24.1%.
The result for `COCC1CN(C(=O)c2cccc(C)n2)Cc2ncnn2C1` (configuration not stated) reads 3.84%; that for `Cc1cc(C(F)(F)F)nc(C2CCCN2S(C)(=O)=O)n1` (configuration not stated), 2.68%.
For `COc1ccc(Cn2c(Cc3c(C)n[nH]c3C)n[nH]c2=O)cc1`, the cytotoxicity at 10 µM is -142%.
The result for `O=C(c1ccncc1F)N1CCCC1c1nc(-c2ccccc2)n[nH]1` (configuration not stated) reads 1.34%.

For the origin of these results see ChEMBL document CHEMBL4513216, “Probing the Open Global Health Chemical Diversity Library for Multistage-Active Starting Points for Next-Generation Antimalarials” (ACS Infect Dis, 2020).
